In PubChem BioAssay AID588760 (Johns Hopkins Ion Channel Center, 2011):
Active and inactive are the calls of the source.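 How the source made its calls: active means fitted dose response curve and peak inhibition of the Kir2.1 potassium channel above 30% at some dose; inactive means no dose response or no inhibition at any dose.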

Biological target: Inward rectifier potassium channel 2 (Mus musculus) (UniProt P35561)
Assay: Kir2.1 channel inhibition, specificity check, SAR follow-up, selectivity assay for KCNK9 inhibitor project, cell-based, FluxOR thallium flux, CRC round 3 (AID 588760)
Settings: Kir2.1-expressing cells, 20 min; series mostly up to 30 µM; thallium flux ratio, lower = inhibition: at the top concentration
In short: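 Times – dye loading 90 min RT, compound 20 min RT pre-stimulus · Test system – Kir2.1-expressing HEK293 cells loaded with FluxOR thallium-sensitive dye · Probe or stimulus – potassium sulfate plus thallium sulfate stimulus, 5x stock 25/7 mM · Dosing – 10-concentration dilution series per compound · Technique – kinetic fluorescence of thallium-sensitive dye · Replication – two or more replicates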

Sequence of Inward rectifier potassium channel 2 (Mus musculus) (P35561 whole entry, looked up): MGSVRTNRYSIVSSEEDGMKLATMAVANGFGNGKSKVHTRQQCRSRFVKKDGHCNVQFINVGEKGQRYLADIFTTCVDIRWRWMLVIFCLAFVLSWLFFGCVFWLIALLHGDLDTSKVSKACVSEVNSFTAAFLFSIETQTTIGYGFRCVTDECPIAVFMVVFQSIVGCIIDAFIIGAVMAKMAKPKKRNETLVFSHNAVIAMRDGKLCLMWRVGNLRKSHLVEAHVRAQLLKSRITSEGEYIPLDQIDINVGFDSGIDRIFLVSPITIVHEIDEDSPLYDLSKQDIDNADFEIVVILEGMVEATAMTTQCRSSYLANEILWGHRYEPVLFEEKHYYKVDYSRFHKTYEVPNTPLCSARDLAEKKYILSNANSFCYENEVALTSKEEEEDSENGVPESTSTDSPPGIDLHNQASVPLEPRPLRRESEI

Thallium flux ratio, lower = inhibition, inactive:
COc1cccc(C(=O)CSc2nnc(-c3ccco3)n2C(C)C2CC3CCC2C3)c1 (stereo not drawn) 1.4
COc1ccc(C(=O)CSc2nnc(-c3ccco3)n2C(C)C2CC3CCC2C3)cc1OC (stereo not drawn) 1.32
CC(C1CC2CCC1C2)n1c(-c2cccc(N(C)C)c2)n[nH]c1=S (stereo not drawn) 1.34
COc1cccc(-c2n[nH]c(=S)n2C(C)C2CC3CCC2C3)c1OC (stereo not drawn) 1.62
CSc1nnc(-c2ccco2)n1C(C)C1CC2CCC1C2 (stereo not drawn) 0.744
S=c1[nH]nc(-c2ccco2)n1C1CC2CCC1C2 (stereo not drawn) 1.42
COc1cccc(-c2nnc(S(C)(=O)=O)n2C(C)C2CC3CCC2C3)c1 (stereo not drawn) 1.85
CC(C1CC2CCC1C2)n1c(SCC#N)nnc1-c1cccs1 (stereo not drawn) 1.26
S=c1[nH]nc(-c2ccco2)n1CC1CC2CCC1C2 (stereo not drawn) 1.13
CC(C1CC2CCC1C2)n1c(SCC(=O)c2ccc3c(c2)OCO3)nnc1-c1ccco1 (stereo not drawn) 1.49
CC(C1CC2CCC1C2)n1c(-c2ccccc2F)n[nH]c1=S (stereo not drawn) 1.75
COc1ccccc1C(=O)Nc1cccc(NC(=O)c2cccc3ccccc23)c1 1.82
CC(C1CC2CCC1C2)n1c(-c2ccccn2)n[nH]c1=S (stereo not drawn) 1.72
COc1cc(OC)cc(-c2n[nH]c(=S)n2C(C)C2CC3CCC2C3)c1 (stereo not drawn) 1.79
CC(C1CC2CCC1C2)n1c(-c2ccncc2)n[nH]c1=S (stereo not drawn) 2.29
CC(C1CC2CCC1C2)n1c(SCC(=O)c2ccc(Cl)c(Cl)c2)nnc1-c1ccco1 (stereo not drawn) 1.98
CC(C)c1ccccc1C(=O)Nc1cccc(NC(=O)c2ccccc2OC(F)(F)F)c1 1.83

outcome, inactive:
CC(C1CC2CCC1C2)n1c(-c2ccco2)n[nH]c1=S (stereo not drawn)
